# Results of several laboratories.
# Target: Muscarinic acetylcholine receptor M1 (CHRM1, Homo sapiens, UniProt P11229)
# Tested at: 10 µM
# Sequence (P11229 1-460, as in one of the studies): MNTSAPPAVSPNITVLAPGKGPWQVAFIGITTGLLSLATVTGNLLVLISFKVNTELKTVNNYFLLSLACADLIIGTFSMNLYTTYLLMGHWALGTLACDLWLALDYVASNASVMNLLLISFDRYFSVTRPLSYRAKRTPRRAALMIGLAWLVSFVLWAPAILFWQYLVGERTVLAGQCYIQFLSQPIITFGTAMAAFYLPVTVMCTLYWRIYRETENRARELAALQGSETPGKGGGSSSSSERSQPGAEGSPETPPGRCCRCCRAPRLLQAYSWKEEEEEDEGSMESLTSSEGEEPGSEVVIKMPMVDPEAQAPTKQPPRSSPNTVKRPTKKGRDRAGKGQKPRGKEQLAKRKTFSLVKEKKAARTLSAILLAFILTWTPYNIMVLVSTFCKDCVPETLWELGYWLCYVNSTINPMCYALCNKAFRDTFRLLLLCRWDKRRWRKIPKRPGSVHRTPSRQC
Compound,test,inhibition
CCN(Cc1ccccc1C(F)(F)F)C(=O)C1CCN(S(=O)(=O)c2ccc3[nH]ncc3c2)CC1,"ligand displacement, radioligand",1%
O=C(c1ccc(Cl)cc1)N(Cc1ccccc1)C1CCCCC1,cell-free assay,-25.8%
O=C(Nc1ccc(S(=O)(=O)N2CCC(Cl)CC2)cc1)c1ccc([N+](=O)[O-])o1,"ligand displacement, radioligand",2%
Oc1cccc(Nc2nc(-c3ccc(F)cc3F)cs2)c1,cell-free assay,-66%
N#Cc1cc(Cn2c(N3CCCC3)nc3ccccc32)ccc1F,ligand displacement,-15.5%
O=C1N=C(N2CCCCN2)S/C1=C\c1ccc(F)cc1O,"ligand displacement, radioligand",< 10%
CCCNc1nc2ccccc2n1Cc1ccc(Cl)cc1,ligand displacement,-16.1%
CCN(CC)c1ccc(C2Nc3ccc(C(=O)c4ccccc4)cc3NC3=C2C(=O)CC(C)(C)C3)cc1 (centres unmarked),"ligand displacement, radioligand",-4%
